Source: ChEMBL document CHEMBL1156191, “Characterization of the pharmacophore properties of novel selective estrogen receptor downregulators (SERDs)” (J Med Chem, 2010)
Active and inactive are the calls of the source. The calls are words filed in the database; no cut-off is given here.

Experiments:
[1] = target: Estrogen receptor beta (Homo sapiens) (UniProt Q92731); test: Displacement of [3H]estradiol from full-length human estrogen receptor beta assessed as relative binding affinity by radiometric assay relative to estradiol
[2] = target: T1, Estrogen receptor (Homo sapiens) (UniProt P03372); test: Displacement of [3H]estradiol from full-length human estrogen receptor alpha assessed as relative binding affinity by radiometric assay relative to estradiol
T1 sequence (whole entry): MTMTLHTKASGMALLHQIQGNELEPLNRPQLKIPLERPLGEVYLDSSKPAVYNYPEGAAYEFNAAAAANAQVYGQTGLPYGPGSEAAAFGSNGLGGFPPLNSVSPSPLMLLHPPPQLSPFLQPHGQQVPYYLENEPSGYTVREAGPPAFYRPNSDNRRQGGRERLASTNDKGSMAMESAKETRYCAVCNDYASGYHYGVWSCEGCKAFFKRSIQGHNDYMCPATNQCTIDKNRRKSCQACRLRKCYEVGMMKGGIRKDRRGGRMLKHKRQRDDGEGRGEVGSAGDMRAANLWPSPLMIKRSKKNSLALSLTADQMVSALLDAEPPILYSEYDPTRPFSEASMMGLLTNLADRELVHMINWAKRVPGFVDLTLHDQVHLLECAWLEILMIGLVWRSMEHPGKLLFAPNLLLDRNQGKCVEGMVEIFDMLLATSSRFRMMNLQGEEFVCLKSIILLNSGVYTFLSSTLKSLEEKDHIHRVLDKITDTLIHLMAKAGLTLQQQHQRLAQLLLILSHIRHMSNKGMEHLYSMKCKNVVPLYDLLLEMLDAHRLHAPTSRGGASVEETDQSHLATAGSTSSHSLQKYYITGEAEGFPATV

Homo sapiens = species: Homo sapiens; test: Ratio of relative binding affinity for human ERbeta to relative binding affinity for human ERalpha
MCF7 [3] = test: Down regulation of ERalpha expression in human MCF7 cell nuclear fraction at 1 uM after 16 hrs by Western blotting; assay type: functional, cell-based
Summary of the method: (§1)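 MCF-7 cells steroid-depleted five days in phenol red-free medium with 5% charcoal-dextran-treated calf serum, grown to ~80% confluency, then given 1 μM compound or 0.1% EtOH vehicle for 16 h. Cytoplasmic, nuclear, matrix and insoluble fractions or whole-cell lysate prepared. Western blot with anti-ERα (F10) and infrared detection; Sp1 serves as loading reference.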

MCF7 [4] = test: Down regulation of ERalpha expression in human MCF7 cell matrix fraction at 1 uM after 16 hrs by Western blotting; assay type: functional, cell-based; summary of the method: as §1
MCF7 [5] = test: Down regulation of ERalpha expression in human MCF7 cell cytoplasmic fraction at 1 uM after 16 hrs by Western blotting; assay type: functional, cell-based; summary of the method: as §1
MCF7 [6] = test: Down regulation of ERalpha expression in human MCF7 cell whole cell extract at 1 uM treated 16 hrs before estradiol challenge measured after 4 hrs by Western blotting in presence of 1 nM estradiol; assay type: functional, cell-based
Summary of the method: (§2)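 Steroid-depleted MCF-7 cells (5 d, 5% charcoal-dextran calf serum, phenol red-free medium) exposed 16 h to 1 μM compound, then 1 nM estradiol added for 4 h before fractionation into cytoplasmic, nuclear, matrix, insoluble or whole-cell extracts. ERα detected by Western blot with F10 antibody; Sp1 used as loading reference.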

MCF7 [7] = test: Down regulation of ERalpha expression in human MCF7 cell insoluble fraction at 1 uM after 16 hrs by Western blotting; assay type: functional, cell-based; summary of the method: as §1
MCF7 [8] = test: Down regulation of ERalpha expression in human MCF7 cell cytoplasmic fraction at 1 uM treated 16 hrs before estradiol challenge measured after 4 hrs by Western blotting in presence of 1 nM estradiol; assay type: functional, cell-based; summary of the method: as §2
MCF7 [9] = test: Down regulation of ERalpha expression in human MCF7 cell whole cell extract at 1 uM after 16 hrs by Western blotting; assay type: functional, cell-based; summary of the method: as §1
MCF7 [10] = test: Down regulation of ERalpha expression in human MCF7 cell nuclear fraction at 1 uM treated 16 hrs before estradiol challenge measured after 4 hrs by Western blotting in presence of 1 nM estradiol; assay type: functional, cell-based; summary of the method: as §2
[11] = target: T1, Estrogen receptor (Homo sapiens); test: Effect on ERalpha-mediated transcriptional activity in human MCF7 cells assessed as reduction of estradiol-induced activation of progesterone receptor mRNA expression at 1 uM treated 16 hrs before estradiol challenge measured after 4 hrs by RT-PCR analysis; assay type: cell-based
Summary of the method: (§3)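 MCF-7 cells steroid-depleted seven days in phenol red-free medium with 5% charcoal-dextran calf serum, grown to ~80% confluency, then given 1 μM compound 16 h followed by 0.1% ethanol vehicle or 1 nM estradiol for 4 h. Total RNA reverse transcribed and target mRNA quantified by real-time PCR. Repeated-measures one-way ANOVA with Tukey test.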

MCF7 [12] = test: Down regulation of ERalpha expression in human MCF7 cell matrix fraction at 1 uM treated 16 hrs before estradiol challenge measured after 4 hrs by Western blotting in presence of 1 nM estradiol; assay type: functional, cell-based; summary of the method: as §2
[13] = target: T1, Estrogen receptor (Homo sapiens); test: Effect on ERalpha-mediated transcriptional activity in human MCF7 cells assessed as reduction of estradiol-induced activation of carbonic anhydrase 12 mRNA expression at 1 uM treated 16 hrs before estradiol challenge measured after 4 hrs by RT-PCR analysis; assay type: cell-based; summary of the method: as §3
[14] = target: T1, Estrogen receptor (Homo sapiens); test: Effect on ERalpha-mediated transcriptional activity in human MCF7 cells assessed as reduction of estradiol-induced activation of pS2 mRNA expression at 1 uM treated 16 hrs before estradiol challenge measured after 4 hrs by RT-PCR analysis; assay type: cell-based; summary of the method: as §3
MCF7 [15] = test: Down regulation of ERalpha expression in human MCF7 cell insoluble fraction at 1 uM treated 16 hrs before estradiol challenge measured after 4 hrs by Western blotting in presence of 1 nM estradiol; assay type: functional, cell-based; summary of the method: as §2

Estrogen receptor beta (Homo sapiens), sequence (Q92731 whole entry): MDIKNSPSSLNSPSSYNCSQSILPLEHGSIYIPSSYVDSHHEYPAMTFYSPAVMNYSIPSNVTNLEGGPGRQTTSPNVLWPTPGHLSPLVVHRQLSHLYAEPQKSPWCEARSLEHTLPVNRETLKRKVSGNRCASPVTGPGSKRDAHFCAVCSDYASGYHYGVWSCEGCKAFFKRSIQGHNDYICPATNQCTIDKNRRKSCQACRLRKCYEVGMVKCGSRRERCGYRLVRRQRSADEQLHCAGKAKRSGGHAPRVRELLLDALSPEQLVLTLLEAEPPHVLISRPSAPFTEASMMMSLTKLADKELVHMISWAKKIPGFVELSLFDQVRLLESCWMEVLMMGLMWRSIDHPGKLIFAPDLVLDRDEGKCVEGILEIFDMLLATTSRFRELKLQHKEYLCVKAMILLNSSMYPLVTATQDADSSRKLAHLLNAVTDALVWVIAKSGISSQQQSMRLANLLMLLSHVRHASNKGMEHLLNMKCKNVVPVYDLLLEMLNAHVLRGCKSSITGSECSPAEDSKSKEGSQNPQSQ

Compound: O=C(O)CCC/C=C/c1ccc(C(=C2C3CCCC2CCC3)c2ccc(O)cc2)cc1
- relative binding affinity (RBA) [1]: 62.8
- relative binding affinity (RBA) [2]: 38.5
- Ratio (Homo sapiens): 1.6

Compound: O=C(O)/C=C/c1ccc(C(=C2C3CCCC2CCC3)c2ccc(O)cc2)cc1
- Activity (MCF7 [3]): inactive
- Activity (MCF7 [4]): inactive
- Activity (MCF7 [5]): Active
- Activity (MCF7 [6]): Active
- Activity (MCF7 [7]): inactive
- Activity (MCF7 [8]): Active
- Activity (MCF7 [9]): inactive
- Activity (MCF7 [10]): Active
- Activity [11]: Active
- Activity (MCF7 [12]): Active
- Activity [13]: Active
- Activity [14]: Active
- Activity (MCF7 [15]): Active

Compound: O=C(O)CCCCCCCCCCOc1ccc(C(=C2C3CCCC2CCC3)c2ccc(O)cc2)cc1
- Activity (MCF7 [3]): inactive
- Activity (MCF7 [4]): inactive
- Activity (MCF7 [5]): inactive
- Activity (MCF7 [7]): inactive
- Activity (MCF7 [9]): inactive

Compound: C[C@]12CC[C@@H]3c4ccc(O)cc4C[C@@H](CCCCCCCCC[S+]([O-])CCCC(F)(F)C(F)(F)F)[C@H]3[C@@H]1CC[C@@H]2O (stereo partly drawn)
- Activity (MCF7 [3]): Active
- Activity (MCF7 [4]): Active
- Activity (MCF7 [5]): Active
- Activity (MCF7 [7]): Active
- Activity (MCF7 [9]): Active

Compound: O=C(O)CC/C=C/c1ccc(C(=C2C3CCCC2CCC3)c2ccc(O)cc2)cc1
- relative binding affinity (RBA) [1]: 24.6
- relative binding affinity (RBA) [2]: 13.1
- Ratio (Homo sapiens): 1.9

Compound: COP(=O)(O)/C=C/c1ccc(C(=C2C3CCCC2CCC3)c2ccc(O)cc2)cc1
- relative binding affinity (RBA) [1]: 7.7
- relative binding affinity (RBA) [2]: 7.5
- Ratio (Homo sapiens): 1

Compound: O=C(O)/C=C/c1ccc(C(=C2CCCCC2)c2ccc(O)cc2)cc1
- Activity (MCF7 [3]): inactive
- Activity (MCF7 [4]): inactive
- Activity (MCF7 [5]): inactive
- Activity (MCF7 [6]): Active
- Activity (MCF7 [7]): inactive
- Activity (MCF7 [8]): Active
- Activity (MCF7 [9]): inactive
- Activity (MCF7 [10]): Active
- Activity (MCF7 [12]): Active
- Activity (MCF7 [15]): Active

Compound: Oc1ccc(C(=C2CCCCC2)c2ccc(O)cc2)cc1
- relative binding affinity (RBA) [1]: 334
- relative binding affinity (RBA) [2]: 68

Compound: O=C(O)C/C=C/c1ccc(C(=C2C3CCCC2CCC3)c2ccc(O)cc2)cc1
- relative binding affinity (RBA) [1]: 23.1
- relative binding affinity (RBA) [2]: 9
- Ratio (Homo sapiens): 2.6

Compound: O=C(O)CCCC/C=C/c1ccc(C(=C2C3CCCC2CCC3)c2ccc(O)cc2)cc1
- Activity (MCF7 [3]): inactive
- Activity (MCF7 [4]): inactive
- Activity (MCF7 [5]): inactive
- Activity (MCF7 [7]): inactive
- Activity (MCF7 [9]): inactive
- relative binding affinity (RBA) [1]: 81.1
- relative binding affinity (RBA) [2]: 87.4
- Ratio (Homo sapiens): 0.93

Compound: CCC(=C(c1ccc(O)cc1)c1ccc(/C=C/C(=O)O)cc1)c1ccccc1
- Activity (MCF7 [3]): inactive
- Activity (MCF7 [4]): inactive
- Activity (MCF7 [5]): Active
- Activity (MCF7 [6]): Active
- Activity (MCF7 [7]): inactive
- Activity (MCF7 [8]): Active
- Activity (MCF7 [9]): inactive
- Activity (MCF7 [10]): Active
- Activity [11]: Active
- Activity (MCF7 [12]): Active
- Activity [13]: Active
- Activity [14]: Active
- Activity (MCF7 [15]): Active
